Results from ChEMBL document CHEMBL1128666, “Synthesis and antimicrobial and toxicological studies of amino acid and peptide derivatives of kanamycin A and netilmicin” (J Med Chem, 1995).
Converted amounts (≈) assume the structure as drawn. “And” between values parts separate entries of the source, which are not always exact repeats. Identical values can stand only once.

Experiments:
Escherichia coli [1] = test: Minimum inhibitory concentration (MIC) was measured against Escherichia coli ATCC 35218.; type: functional
Procedure, shortened: (§1)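 Strains from ATCC; compounds tested as sulfate salts (stable ≥24 h in water at pH 7.0). MIC taken as highest dilution with no visible bacterial growth, expressed in mg/L of free base.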

Enterococcus faecalis = test: Minimum inhibitory concentration (MIC) was measured against Enterococcus faecalis ATCC 29212.; type: functional
Serratia marcescens = test: Minimum inhibitory concentration measured against Serratia marcescens; type: functional
Procedure, shortened: (§2)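 Strains were clinical isolates from the microbiology laboratories of Cliniques Universitaires St-Luc and Hôpital Brugmann, Brussels, and were characterized there. Compounds were tested as sulfate salts, which were stable in distilled water at pH 7.0 for at least 24 h. MIC was the highest dilution giving no visible growth, expressed in mg/L of free base.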

Citrobacter freundii = test: Minimum inhibitory concentration (MIC) was measured against Citrobacter freundii.; type: functional; procedure, shortened: as §2
Escherichia coli [2] = test: Minimum inhibitory concentration (MIC) was measured against Escherichia coli ATCC 25922.; type: functional
Acinetobacter lwoffii = test: microbe, parasite or virus in culture; conditions: ATCC 17986
Enterobacter cloacae = test: Minimum inhibitory concentration (MIC) was measured against Enterobacter cloacae.; type: functional; procedure, shortened: as §2
Escherichia coli [3] = test: Minimum inhibitory concentration (MIC) was measured against Escherichia coli.; type: functional; procedure, shortened: as §2
Acinetobacter baumannii = test: Minimum inhibitory concentration (MIC) was measured against Acinetobacter baumanni ATCC 19606.; type: functional; procedure, shortened: as §1
Pseudomonas aeruginosa [4] = test: Minimum inhibitory concentration (MIC) was measured against Pseudomonas aeruginosa.; type: functional; procedure, shortened: as §2
Staphylococcus aureus [5] = test: microbe, parasite or virus in culture; conditions: ATCC 25923
Pseudomonas aeruginosa [6] = test: Minimum inhibitory concentration (MIC) was measured against Pseudomonas aeruginosa ATCC 27853.; type: functional
Staphylococcus aureus [7] = test: Minimum inhibitory concentration (MIC) was measured against Staphylococcus aureus.; type: functional; procedure, shortened: as §2
[8] = biological target: T1, Phospholipase A1 member A (Rattus norvegicus, UniProt P97535); test: IC50 was measured as concentration causing 50% inhibition of lysosomal phospholipase A1 activity.
T1 sequence (P97535 whole entry): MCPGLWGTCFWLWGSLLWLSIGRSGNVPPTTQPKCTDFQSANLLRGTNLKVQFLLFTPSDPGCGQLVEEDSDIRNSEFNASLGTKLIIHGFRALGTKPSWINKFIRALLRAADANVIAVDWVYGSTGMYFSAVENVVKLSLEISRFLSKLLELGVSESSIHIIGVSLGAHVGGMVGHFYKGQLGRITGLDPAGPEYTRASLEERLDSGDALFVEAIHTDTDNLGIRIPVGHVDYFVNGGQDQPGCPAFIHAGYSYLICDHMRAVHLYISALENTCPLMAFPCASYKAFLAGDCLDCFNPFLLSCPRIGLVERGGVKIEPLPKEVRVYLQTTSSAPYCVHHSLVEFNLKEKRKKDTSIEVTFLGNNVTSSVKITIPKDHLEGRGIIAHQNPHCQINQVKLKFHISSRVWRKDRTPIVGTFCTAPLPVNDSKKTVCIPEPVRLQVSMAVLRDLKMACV

[9] = Serratia marcescens, read-out: MIC
[10] = Enterobacter cloacae, read-out: MIC
[11] = Pseudomonas aeruginosa, read-out: MIC

In the case of `CC(N)C(=O)NC1CC(N)C(OC2OC(CN)C(O)C(O)C2O)C(O)C1OC1OC(CO)C(O)C(N)C1O` (stereo not given), the MIC (Escherichia coli [1]) is reported as 64 mg/L (≈ 115 µM), the MIC (Enterococcus faecalis) is reported as over 128 mg/L and the MIC (Serratia marcescens) is reported as over 128 mg/L. For the same compound, the MIC (Serratia marcescens; [9]) was 128 mg/L (≈ 230 µM), the MIC (Citrobacter freundii) was 64 mg/L (≈ 115 µM) and the MIC (Escherichia coli [2]) was 128 mg/L (≈ 230 µM). It also gave an MIC (Acinetobacter lwoffii) of over 128 mg/L, an MIC (Enterobacter cloacae) of over 128 mg/L and an MIC (Enterobacter cloacae; [10]) of 64 mg/L (≈ 115 µM). It also gave an MIC (Escherichia coli [3]) of over 128 mg/L, an MIC (Acinetobacter baumannii) of 128 mg/L (≈ 230 µM) and an MIC (Pseudomonas aeruginosa [4]; [11]) of over 128 mg/L. The MIC (Staphylococcus aureus [5]) was 16 mg/L (≈ 28.8 µM), the MIC (Pseudomonas aeruginosa [6]) was over 128 mg/L and the MIC (Staphylococcus aureus [7]) was over 128 mg/L.
`CCNC1CC(N)C(OC2OC(CNC(=O)C(C)N)=CCC2N)C(O)C1OC1OCC(C)(O)C(NC)C1O` (stereo not given) showed an MIC (Escherichia coli [1]) of 32 mg/L (≈ 58.5 µM), an MIC (Enterococcus faecalis) of 128 mg/L (≈ 234 µM) and an MIC (Serratia marcescens) of over 128 mg/L. For the same compound, the MIC (Serratia marcescens; [9]) was 128 mg/L (≈ 234 µM), the MIC (Citrobacter freundii) was 32 mg/L (≈ 58.5 µM) and the MIC (Escherichia coli [2]) was 128 mg/L (≈ 234 µM). The MIC (Acinetobacter lwoffii) was 128 mg/L (≈ 234 µM), the MIC (Enterobacter cloacae; [10]) was over 128 mg/L and the MIC (Escherichia coli [3]) was over 128 mg/L. The MIC (Acinetobacter baumannii) was over 128 mg/L, the MIC (Pseudomonas aeruginosa [4]; [11]) was over 128 mg/L and the MIC (Staphylococcus aureus [5]) was 32 mg/L (≈ 58.5 µM). It also gave an MIC (Pseudomonas aeruginosa [6]) of over 128 mg/L and an MIC (Staphylococcus aureus [7]) of over 128 mg/L.
Compound `NCC[C@H](O)C(=O)N[C@@H]1C[C@H](N)[C@@H](O[C@H]2O[C@H](CN)[C@@H](O)[C@H](O)[C@H]2O)[C@H](O)[C@H]1O[C@H]1O[C@H](CO)[C@@H](O)[C@H](N)[C@H]1O` [AMIKACIN] has an MIC (Escherichia coli [1]) of 2 mg/L (≈ 3.42 µM), an MIC (Enterococcus faecalis) of 64 mg/L (≈ 109 µM) and an MIC (Citrobacter freundii) of 4 mg/L (≈ 6.83 µM). For the same compound, the MIC (Escherichia coli [2]) was 8 mg/L (≈ 13.7 µM), the MIC (Acinetobacter lwoffii) was 32 mg/L (≈ 54.6 µM) and the MIC (Escherichia coli [3]) was 128 mg/L (≈ 219 µM). The MIC (Acinetobacter baumannii) was 16 mg/L (≈ 27.3 µM), the MIC (Pseudomonas aeruginosa [4]) was 64 mg/L (≈ 109 µM) and the MIC (Pseudomonas aeruginosa [4]; [11]) was 64 mg/L (≈ 109 µM). It also gave an MIC (Staphylococcus aureus [5]) of 4 mg/L (≈ 6.83 µM), an MIC (Pseudomonas aeruginosa [6]) of 32 mg/L (≈ 54.6 µM) and an MIC (Staphylococcus aureus [7]) of 32 mg/L (≈ 54.6 µM).
`CN[C@@H]1[C@@H](O)[C@@H](O[C@@H]2[C@@H](O)[C@H](O[C@H]3O[C@H](CN)[C@@H](O)[C@H](O)[C@H]3O)[C@@H](N)C[C@H]2NC(=O)[C@@H](O)CN)OC[C@]1(C)O` [ISEPAMICIN] gave an MIC (Escherichia coli [1]) of 2 mg/L (≈ 3.51 µM), an MIC (Enterococcus faecalis) of 64 mg/L (≈ 112 µM) and an MIC (Citrobacter freundii) of 4 mg/L (≈ 7.02 µM). For the same compound, the MIC (Escherichia coli [2]) was 8 mg/L (≈ 14 µM), the MIC (Acinetobacter lwoffii) was 16 mg/L (≈ 28.1 µM) and the MIC (Enterobacter cloacae) was 8 mg/L (≈ 14 µM). The MIC (Enterobacter cloacae; [10]) was 4 mg/L (≈ 7.02 µM), the MIC (Escherichia coli [3]) was 32 mg/L (≈ 56.2 µM) and the MIC (Acinetobacter baumannii) was 32 mg/L (≈ 56.2 µM). It also gave an MIC (Pseudomonas aeruginosa [4]) of 64 mg/L (≈ 112 µM), an MIC (Pseudomonas aeruginosa [4]; [11]) of 64 mg/L (≈ 112 µM) and an MIC (Staphylococcus aureus [5]) of 4 mg/L (≈ 7.02 µM). The MIC (Pseudomonas aeruginosa [6]) was 16 mg/L (≈ 28.1 µM) and the MIC (Staphylococcus aureus [7]) was 2 mg/L (≈ 3.51 µM).
In the case of `NC[C@H]1O[C@H](O[C@H]2[C@H](O)[C@@H](O[C@H]3O[C@H](CO)[C@@H](O)[C@H](N)[C@H]3O)[C@H](N)C[C@@H]2N)[C@H](O)[C@@H](O)[C@@H]1O` [KANAMYCIN], the MIC (Escherichia coli [1]) is reported as 2 mg/L (≈ 4.13 µM), the MIC (Enterococcus faecalis) is reported as 32 mg/L (≈ 66 µM) and the MIC (Citrobacter freundii) is reported as 4 mg/L (≈ 8.26 µM). The MIC (Escherichia coli [2]) was 8 mg/L (≈ 16.5 µM), the MIC (Acinetobacter lwoffii) was 16 mg/L (≈ 33 µM) and the MIC (Escherichia coli [3]) was over 128 mg/L. The MIC (Acinetobacter baumannii) was 4 mg/L (≈ 8.26 µM), the MIC (Pseudomonas aeruginosa [4]; [11]) was over 128 mg/L and the MIC (Staphylococcus aureus [5]) was 1 mg/L (≈ 2.06 µM). It also gave an MIC (Pseudomonas aeruginosa [6]) of over 128 mg/L and an MIC (Staphylococcus aureus [7]) of over 128 mg/L.
`CCN[C@@H]1C[C@H](N)[C@@H](O[C@H]2OC(CN)=CC[C@H]2N)[C@H](O)[C@H]1O[C@H]1OC[C@](C)(O)[C@H](NC)[C@H]1O` [NETILMICIN] showed an MIC (Escherichia coli [1]) of 0.5 mg/L (≈ 1.05 µM), an MIC (Enterococcus faecalis) of 4 mg/L (≈ 8.41 µM) and an MIC (Citrobacter freundii) of 0.25 mg/L (≈ 0.526 µM). It also gave an MIC (Escherichia coli [2]) of 1 mg/L (≈ 2.1 µM), an MIC (Acinetobacter lwoffii) of 32 mg/L (≈ 67.3 µM) and an MIC (Escherichia coli [3]) of over 128 mg/L. For the same compound, the MIC (Acinetobacter baumannii) was 32 mg/L (≈ 67.3 µM), the MIC (Pseudomonas aeruginosa [4]) was over 128 mg/L and the MIC (Pseudomonas aeruginosa [4]; [11]) was 64 mg/L (≈ 135 µM). For the same compound, the MIC (Staphylococcus aureus [5]) was 0.25 mg/L (≈ 0.526 µM), the MIC (Pseudomonas aeruginosa [6]) was 8 mg/L (≈ 16.8 µM) and the MIC (Staphylococcus aureus [7]) was 8 mg/L (≈ 16.8 µM).
GENTAMICIN [listing 1 of 2 here] gave an IC50 [8] of 45 mg/L.
With GENTAMICIN [listing 2 of 2 here] the MIC (Escherichia coli [1]) was 1 mg/L, the MIC (Enterococcus faecalis) was 16 mg/L and the MIC (Serratia marcescens) was 4 µg/mL (2×) and 8 µg/mL (2×). For the same compound, the MIC (Citrobacter freundii) was 1 mg/L, the MIC (Escherichia coli [2]) was 4 mg/L and the MIC (Enterobacter cloacae) was 32 mg/L. The MIC (Escherichia coli [3]) was 16 mg/L, the MIC (Acinetobacter baumannii) was 32 mg/L and the MIC (Pseudomonas aeruginosa [4]) was 64 mg/L and > 128 mg/L. The MIC (Pseudomonas aeruginosa [6]) was 8 mg/L and the MIC (Staphylococcus aureus [7]) was over 128 mg/L.
